Reference: ChEMBL document CHEMBL1671864, “First assessment in humans of the safety, tolerability, pharmacokinetics, and ex vivo pharmacodynamic antimalarial activity of the new artemisinin derivative artemisone” (Antimicrob Agents Chemother, 2008)
In brackets after ≈: the same amount, converted by molar mass.

How the values were obtained:
Homo sapiens [1] = assay: Toxicity in healthy human assessed as occurrence of clinically relevant changes in vital signs at 10 to 80 mg, po administered as single ascending doses during 10 hrs overnight fasting state; type: organism-based; settings: in vivo
How it was run: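 Healthy Caucasian men received single ascending doses (10–40 mg solution, 80 mg tablets) or 3-day daily tablet courses, all fasting, with randomized placebo controls. Supine blood pressure, heart rate and resting 12-lead ECG were recorded before and after dosing.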

Homo sapiens [2] = assay: Toxicity in healthy human assessed as increase in alanine aminotransferase level at 80 mg, po administered daily for 3 days as four 20-mg immediate-release tablets during 10 hrs overnight fasting state measured after 24 hrs last post treatment; type: organism-based; settings: in vivo
[3] = Cmax in healthy human plasma at 10 mg, po administered as single ascending doses as solution during 10 hrs overnight fasting state; type: ADME, organism-based; design: dose 10 mg, route oral
How it was run: (§1)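 Healthy Caucasian male volunteers, single oral dose with 240 ml water after a 10-h overnight fast. Heparinised venous blood was drawn predose and at 0.25–14 h. Plasma was stored frozen. Parent drug and metabolites M1–M3 were measured by LC/MS-MS (MRM, deuterated internal standard). Noncompartmental analysis gave Cmax observed, t1/2 = 0.693/kel (terminal regression) and MRT = AUMC/AUC. Values are geometric means.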

[4] = Apparent volume of distribution with respect to the bioavailability in healthy human at 10 mg, po administered as single ascending doses as solution during 10 hrs overnight fasting state; type: ADME, organism-based; settings: in vivo, read-out: Vc/F
How it was run: (§2)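 Single ascending oral doses in healthy Caucasian men, given fasted (10-h overnight) with 240 ml water: 10, 20, 30 or 40 mg as oral solution, or 80 mg as IR tablets. Parent plasma levels by LC/MS-MS over 0.25–14 h. Noncompartmental analysis: kel by terminal-phase least-squares regression, AUC extrapolated to infinity, CL/F = dose/AUC, V/F = CL/F÷kel.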

[5] = AUC in healthy human plasma at 20 mg, po administered as single ascending doses as solution during 10 hrs overnight fasting state; type: ADME, organism-based; design: time < 10 hr, dose 20 mg, route oral; how it was run: as §2
[6] = Tmax in healthy human plasma at 20 mg, po administered as single ascending doses as solution during 10 hrs overnight fasting state; type: ADME, organism-based
How it was run: (§3)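 Healthy Caucasian male volunteers, randomized within each dose group against placebo, given a single oral solution with 240 ml water after a 10-h overnight fast. Plasma sampled predose and at 0.25–14 h, quantified by LC/MS-MS (MRM, deuterated internal standard). Tmax read directly from individual noncompartmental concentration–time data.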

[7] = Tmax in healthy human plasma at 30 mg, po administered as single ascending doses as solution during 10 hrs overnight fasting state; type: ADME, organism-based; how it was run: as §3
[8] = AUC in healthy human plasma at 40 mg, po administered as single ascending doses as solution during 10 hrs overnight fasting state; type: ADME, organism-based; design: time < 10 hr, dose 40 mg, route oral; how it was run: as §2
[9] = Tmax in healthy human plasma at 40 mg, po administered as single ascending doses as solution during 10 hrs overnight fasting state; type: ADME, organism-based; how it was run: as §3
[10] = Half life in healthy human plasma at 40 mg, po administered as single ascending doses as solution during 10 hrs overnight fasting state; type: ADME, organism-based; how it was run: as §1
[11] = Apparent oral clearance in healthy human at 40 mg, po administered as single ascending doses as solution during 10 hrs overnight fasting state; type: ADME, organism-based; settings: in vivo; how it was run: as §2
[12] = AUC in healthy human plasma at 80 mg, po administered as single immediate release tablets during 10 hrs overnight fasting state; type: ADME, organism-based; design: dose 80 mg, time < 10 hr, route oral; how it was run: as §2
[13] = Half life in healthy human plasma at 80 mg, po administered as single immediate release tablets during 10 hrs overnight fasting state; type: ADME, organism-based; how it was run: as §1
[14] = Apparent volume of distribution with respect to the bioavailability in healthy human at 80 mg, po administered as single immediate release tablets during 10 hrs overnight fasting state; type: ADME, organism-based; settings: in vivo, read-out: Vc/F; how it was run: as §2
Plasmodium falciparum = assay: Antimalarial activity against Plasmodium falciparum K1 in human plasma assessed as inhibition of hypoxanthine uptake by intraerythrocytic malaria parasites by hypoxanthine incorporation assay; type: functional, organism-based
How it was run: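 K1 or TM90-C2A parasites were sorbitol-synchronized and cultured in RPMI 1640. Drug was diluted in drug-free human serum (0.04–40 ng/ml) or subject plasma was diluted twofold (8–8,192). Parasites were added at 2% hematocrit, 1% parasitemia (>95% rings), and [3H]hypoxanthine uptake was measured over 48 h. IC50 or ID50 came from concentration or dilution-response curves. Equivalent concentration = ID50 × IC50.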

[15] = Cmax in healthy human plasma at 40 mg, po administered as two 20 mg immediate release tablets daily for 3 days during 10 hrs overnight fasting state measured after 1 day; type: ADME, organism-based; design: dose 40 mg, route oral
How it was run: (§4)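 Healthy Caucasian males took tablets once daily for 3 days with 240 ml water after a 10-h fast. Heparinised blood was drawn predose and at 0.25–14 h after the first and last doses. Plasma parent drug and metabolites M1–M3 were measured by LC/MS-MS (MRM, deuterated internal standard). Noncompartmental analysis gave Cmax observed, t1/2 = 0.693/kel and MRT = AUMC/AUC. Values are geometric means.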

[16] = Cmax in healthy human plasma at 40 mg, po administered as two 20 mg immediate release tablets daily for 3 days during 10 hrs overnight fasting state measured after 3 day; type: ADME, organism-based; design: dose 40 mg, route oral; how it was run: as §4
[17] = AUC in healthy human plasma at 40 mg, po administered as two 20 mg immediate release tablets daily for 3 days during 10 hrs overnight fasting state measured after 1 day; type: ADME, organism-based; design: time < 10 hr, dose 40 mg, route oral
How it was run: (§5)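 Healthy Caucasian males took 40 mg (2×20-mg IR tablets) or 80 mg (4 tablets) orally daily for 3 days after a 10-h fast. Plasma parent drug was measured by LC/MS-MS from predose to 14 h after the first and third doses. Noncompartmental analysis: AUC by log-linear trapezoid extrapolated via kel, CL/F = dose/AUC, V/F = CL/F÷kel, geometric means.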

[18] = AUC in healthy human plasma at 40 mg, po administered as two 20 mg immediate release tablets daily for 3 days during 10 hrs overnight fasting state measured after 3 day; type: ADME, organism-based; design: dose 40 mg, time < 10 hr, route oral; how it was run: as §5
[19] = Tmax in healthy human plasma at 40 mg, po administered as two 20 mg immediate release tablets daily for 3 days during 10 hrs overnight fasting state measured after 3 day; type: ADME, organism-based
How it was run: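 Healthy Caucasian men (8 active, 4 placebo per dose) dosed with tablets daily for 3 days after 10-h fast. Lithium-heparin plasma sampled predose and 0.25–14 h after day-1 and day-3 doses, stored frozen. Parent and M1–M3 quantified by LC/MS-MS in positive-ion MRM. Tmax taken directly from observed individual data.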

[20] = Apparent oral clearance in healthy human at 40 mg, po administered as two 20 mg immediate release tablets daily for 3 days during 10 hrs overnight fasting state measured after 1 day; type: ADME, organism-based; settings: in vivo; how it was run: as §5
Plasma [21] = assay: Ratio of Ratio of AUC (0 to infinity) in healthy human plasma at 40 mg, po administered as two 20 mg immediate release tablets daily for 3 days during 10 hrs overnight fasting state measured after 1 day to Ratio of AUC (0 to infinity) in healthy human plasma at 40 mg, po administered as two 20 mg immediate release tablets daily for 3 days during 10 hrs overnight fasting state measured after 3 day; type: ADME, organism-based; settings: in vivo
How it was run: (§6)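 Healthy Caucasian men took tablets daily for 3 days with 240 ml water after 10-h fast. Plasma sampled 0.25–14 h after first and last doses, artemisone measured by LC/MS-MS. Accumulation ratio is Cmax or AUC0-∞ after last dose divided by that after first dose. Noncompartmental analysis, geometric means with 95% CI.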

[22] = Half life in healthy human plasma at 80 mg, po administered as four 20 mg immediate release tablets daily for 3 days during 10 hrs overnight fasting state measured after 3 day; type: ADME, organism-based; how it was run: as §4
Plasma [23] = assay: Ratio of Cmax in healthy human plasma at 80 mg, po administered as four 20 mg immediate release tablets daily for 3 days during 10 hrs overnight fasting state measured after 1 day to Cmax in healthy human plasma at 80 mg, po administered as four 20 mg immediate release tablets daily for 3 days during 10 hrs overnight fasting state measured after 3 day; type: ADME, organism-based; settings: in vivo; how it was run: as §6

**Q.** Which results are given for `C[C@H]1[C@H](N2CCS(=O)(=O)CC2)O[C@@H]2O[C@@]3(C)CC[C@H]4[C@H](C)CC[C@@H]1[C@@]24OO3` [ARTEMIFONE]?
**A.** Activity (Homo sapiens [1]): Non-toxic; Activity (Homo sapiens [2]): Non-toxic; Cmax [3]: 40 ng/mL; Vd/F [4]: 8.93 L/kg; AUC at 10 h [5]: 65.7 ng·h/mL; Tmax [6]: 0.5 h; Tmax [7]: 0.5 h; AUC at 10 h [8]: 118 ng·h/mL; Tmax [9]: 0.625 h; half-life [10]: 3.54 h; CL/F [11]: 5640 mL/min; AUC at 10 h [12]: 282 ng·h/mL; half-life [13]: 2.79 h; Vd/F [14]: 14.5 L/kg; IC50 (Plasmodium falciparum): 0.6 ng/mL (≈ 1.49 nM); Cmax [15]: 96.4 ng/mL; Cmax [16]: 95 ng/mL; AUC at 10 h [17]: 184 ng·h/mL; AUC at 10 h [18]: 191 ng·h/mL; Tmax [19]: 1.13 h; CL/F [20]: 3630 mL/min; Ratio (Plasma [21]): 104%; half-life [22]: 3.07 h; Ratio (Plasma [23]): 84%
